Assay outcomes from PubChem BioAssay.
Calb FLC – affects C. albicans growth with fluconazole | C. albicans CaCi-2 (fluconazole-resistant clinical isolate) + fluconazole, Alamar Blue growth, 48 h | growth inhibition, % (concentration not given with the values) | 300,000 tested, 0.57% active;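 active = growth inhibition above about 58% in most replicates, limit read from the data, passing the limit was not always enough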;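 note: all wells also contain fluconazole at 8 µg/ml as a sub-toxic cotreatment; 0% = median of DMSO wells and 100% = median of geldanamycin control wells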
ALR H2O2 inh – inhibitors of human sulfhydryl oxidase ALR | P55789 | purified ALR, DTT oxidation, H2O2 HRP-luminol luminescence | inhibition, % (test concentration not listed) | 290,000 tested, 3.8% active | AID 485317;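 active = mean replicate inhibition above about 79%, with every replicate also reaching it, limit read from the data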
Target sequence (P55789 whole entry, looked up): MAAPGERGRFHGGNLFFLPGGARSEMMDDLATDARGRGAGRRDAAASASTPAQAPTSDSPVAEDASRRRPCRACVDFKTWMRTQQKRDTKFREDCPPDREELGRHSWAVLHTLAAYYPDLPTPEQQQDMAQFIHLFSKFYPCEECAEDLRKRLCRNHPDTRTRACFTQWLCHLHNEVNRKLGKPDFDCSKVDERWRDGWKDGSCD
NLRP3 yeast inh – NALP3 inhibition in yeast | 330,000 tested, 0.39% active | inhibition, % at 10 µM | Yeast reconstituted NLRP3/ASC/caspase-1, beta-gal luminescence, 24 h | AID 2825;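 active = inhibition of 50% or more; inactive = inhibition below 50%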;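 note: plate controls were induced DMSO wells for no effect and uninduced yeast grown without galactose for full effect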
UCH37 inh – blocks the human deubiquitinase UCH37. Q9Y5K5. purified proteasome/UCH37, Ub-AMC cleavage fluorescence. inhibition, % (no concentration beside the values). 330,000 tested, 0.33% active. AID 588478;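 active = mean inhibition over replicate wells above about 20%, limit read from the data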;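 note: 0% = compound-free wells with enzyme and 100% = wells lacking proteasome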
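Reagent: Ub-AMC substrate; assay system: Proteasome-associated human UCH37 deubiquitinase; controls: no-proteasome and no-compound wells; read-out: % inhibition of Ub-AMC cleavage fluorescence; timing: 30 min preincubation with enzyme, 25 min cleavage at room temperature; signal: AMC fluorescence from Ub-AMC cleavage, excitation 355 nm, emission 460 nm; buffer or medium: Tris-HCl pH 7.4 plus ovalbumin, ATP-MgCl2, DTT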
NALP1 inh – NALP1 inhibition; S. cerevisiae NALP1/ASC/caspase-1 growth, X-gal OD620, 72 h; inhibition, % at 10 µM; 280,000 tested, 0.61% active; in the data active = inhibition mostly above about 24%, no sharp cut-off; inactive = mostly below about 32%
ATG4B inh – ATG4B (human) cysteine protease inhibition; ATG4B cleavage of LC3-PLA2, NBD-HPC fluorescence, 1 h; inhibition, % at 8.33 µM; 340,000 tested, 0.51% active; in the data active = inhibition above about 40%
Target sequence (Q9Y4P1 whole entry, looked up): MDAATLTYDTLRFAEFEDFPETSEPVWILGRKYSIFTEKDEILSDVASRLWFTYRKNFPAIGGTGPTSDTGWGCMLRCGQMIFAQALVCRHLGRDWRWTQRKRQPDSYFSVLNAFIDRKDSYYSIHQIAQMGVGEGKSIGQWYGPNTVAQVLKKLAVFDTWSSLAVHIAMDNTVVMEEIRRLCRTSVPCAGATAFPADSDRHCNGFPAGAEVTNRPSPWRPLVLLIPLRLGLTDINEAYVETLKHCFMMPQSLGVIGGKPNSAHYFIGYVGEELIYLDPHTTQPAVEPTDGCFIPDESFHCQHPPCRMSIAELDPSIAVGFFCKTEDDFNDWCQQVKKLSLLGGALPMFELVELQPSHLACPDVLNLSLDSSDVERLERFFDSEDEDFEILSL
Starred values were filed as active, the others as inactive; · = not tested or not shown. Shown are actives, neighbours in structure and some others; about 4.8% of the full set was active somewhere.

SMILES | Calb FLC | ALR H2O2 inh | NLRP3 yeast inh | UCH37 inh | NALP1 inh | ATG4B inh
COc1cccc(CNc2nccs2)c1O | 3.4 | 87.6* | 16.2 | 1.7 | 18.9 | -4.5
CC(Oc1ccc(F)cc1)C(=O)Nc1cc(Cl)ccc1-n1cncn1 (stereo not given) | -1.4 | 1.9 | 49.4 | 4.2 | · | -4.6
CCOc1ccc(NC(=S)N(CCN2CCOCC2)Cc2ccc3c(c2)CCCN3CC)cc1 | 4.9 | · | -2.9 | 5.5 | 5.1 | 2.8
CCOC(=O)C1=C(C)NC(C)=C(C(=O)OCC)C1c1ccc(C)o1 | -1.9 | 1.5 | 14.7 | -7.0 | 22.5 | -5.6
CC1(C)OC(=O)C(=CNCCc2ccc(O)cc2)C(=O)O1 | -4.8 | 88.3* | 4.3 | 0.6 | -4.3 | -9.5
CCc1ccc(OCC(=O)NNC(=S)NC(=O)C2CC2)c(Br)c1 | 107.1* | 12.5 | 42.5 | -0.5 | 8.2 | -7.6
c1ccc(CSCc2cn3ccsc3n2)cc1 | -0.5 | 47.9 | 25.4 | 0.6 | 14.5 | -1.6
O=C(CSCc1ccc([N+](=O)[O-])cc1)NN=C1CCCCCC1 | -14.2 | 87.8* | 4.7 | 5.7 | 5.1 | 2.2
Nc1c2c(nc3ccc(Br)cc13)N(Cc1ccccc1)CC2 | -23.1 | -6.1 | 15.6 | 0.7 | 55.5* | 0.5
O=C(/C=C/c1cccc([N+](=O)[O-])c1)c1ccc2c(c1)OCCO2 | -2.9 | 95.8* | 13.6 | 3.2 | 40.3* | -3.4
CCCCOc1cccc(C2C(C(=O)c3ccc(C)o3)=C(O)C(=O)N2Cc2ccco2)c1 (stereo not given) | 78.9* | 58.4 | 28.8 | · | 6.8 | ·
S=c1[nH]cc(-c2ccccc2)n1-c1ccccc1Cl | -3.5 | 90.2* | -6.7 | 2.3 | 0.5 | -8.2
CC(=O)Oc1ccc2c(=O)c(Oc3ccccc3[N+](=O)[O-])coc2c1 | -6.4 | 17.3 | 16.8 | · | 5.9 | -11.5
Nc1nc(N)c2cc(Sc3ccc4ccccc4c3)ccc2n1 | 100.5* | -7.0 | 30.6 | -8.3 | 8.6 | 15.5
COc1ccc(N2CCN(C3CC(=O)N(C)C3=O)CC2)cc1 (stereo not given) | -0.1 | 45.0 | 18.4 | 5.9 | 7.5 | 4.1
C=CCN1C(=O)c2oc3ccccc3c(=O)c2C1c1ccc(O)c(OC)c1 (stereo not given) | -3.7 | · | 5.6 | 4.4 | 37.6* | -5.0
O=C(Cc1csc(N2CCOCC2)n1)NN=Cc1ccc(O)c(O)c1O | · | · | · | 6.2 | · | ·
CC(NC(=O)OCc1ccccc1)C(=O)Oc1cc2oc(=O)cc(-c3ccccc3)c2cc1Cl (stereo not given) | 82.3* | 5.1 | -21.3 | -87.1 | 8.0 | 20.9
COc1cc(/C=C2/C(=O)N(c3ccc(Br)cc3)N=C2C)cc(OC)c1OC | 1.1 | · | 5.3 | 2.9 | 11.1 | -6.2
Cc1nc(Nc2ccc3c(c2)OCCO3)c2oc3ccccc3c2n1 | 43.6 | · | 16.7 | -29.3 | 17.4 | -6.4
COc1ccc(-c2nsc3c(N4CCN(C(=O)c5ccco5)CC4)ncnc23)cc1 | 21.0 | -0.8 | 7.3 | -36.3 | 14.9 | -11.7
Nc1nnnn1N=Cc1cccc(Br)c1 | · | · | · | 3.5 | · | ·
Nc1ccc2nc(CCc3ccccc3)[nH]c2c1 | -18.0 | 98.8* | 3.9 | · | 19.3 | 3.7
NC(N)=N/N=C/c1ccc(OCc2ccc(Cl)cc2)cc1 | 111.2* | 3.2 | 41.0 | · | -2.4 | 20.4
CC1(c2nnc(-c3ccncc3)o2)CC(c2ccc(Cl)cc2)=NO1 (stereo not given) | -12.9 | -11.4 | 16.2 | -1.2 | · | 1.7
SMILES | Calb FLC | ALR H2O2 inh | NLRP3 yeast inh | UCH37 inh | NALP1 inh | ATG4B inh
Cc1sc(N)c(C(=O)c2ccccc2Cl)c1C | 2.0 | 99.4* | 28.9 | 1.0 | 2.2 | 10.0
Nc1cccc(Nc2ncnc3ccccc23)c1 | 1.8 | 98.9* | 18.9 | 2.1 | 15.7 | -4.8
CCOc1ccc(-c2nc(-c3ccncc3)no2)cc1OCC | 1.8 | -1.6 | 9.9 | -4.0 | 12.1 | -14.9
CCn1c(C)nc2cc(C(=O)N/N=C/c3ccc(N4CCOCC4)cc3)ccc21 | -3.4 | 91.4* | 22.9 | · | 16.0 | -2.2
CSc1nc(SCC(=O)NC(c2ccccc2)c2ccccc2)c2c3c(sc2n1)CN(C)CC3 | -15.5 | 92.7* | 20.7 | -8.0 | 5.6 | 2.5
CC1(C)N=C(SCC(=O)Nc2ccc(Cl)cc2)C(c2ccccc2)=N1 | 1.4 | · | 22.0 | 5.0 | 8.9 | -7.4
CCN(CCNC(=O)C1CCCN(S(=O)(=O)c2cnc[nH]2)C1)c1ccccc1 (stereo not given) | -1.9 | 97.8* | 9.4 | 9.4 | -3.1 | -0.8
O=C(Cn1cnc([N+](=O)[O-])n1)NN=Cc1ccccc1O | · | · | · | -1.7 | · | ·
CCOC1=C/C(=C/c2c(N)n3oc(C)cc3nc2=O)C=CC1=O | 0.7 | 90.7* | -21.0 | 9.6 | 3.2 | ·
COc1ccc(N2CCN(CCCn3c(=S)[nH]c4ccccc4c3=O)CC2)cc1 | 8.5 | 94.9* | 26.3 | 4.4 | -14.4 | 3.9
Nc1nonc1C(=O)NN=Cc1ccc(-c2cccc(C(=O)O)c2)o1 | · | · | · | -38.0 | · | ·
O=C(CCCn1c(=O)[nH]c2ccsc2c1=O)N1CCCCC1 | -1.3 | 2.8 | -14.7 | 1.5 | 16.1 | -18.3
CC(=O)N1c2ccc(S(=O)(=O)N3CCC(C(=O)N4CC(C)CC(C)C4)CC3)cc2CC1C (stereo not given) | -1.5 | -3.8 | 0.6 | -0.6 | 3.1 | 15.9
COc1ccc(NC(=O)c2cc(-c3cccnc3)nc3ccc(C)cc23)cc1OC | · | · | · | -13.2 | 33.9* | 1.1
CC(=NNC(=O)c1ccc(N)cc1)C1CC1 | · | · | · | -0.5 | · | ·
Cc1ccc(CS/C(Nc2ccccc2C)=C(\C#N)C(=O)NCc2ccco2)c(C)c1 | -2.7 | 99.2* | 7.2 | 5.2 | 11.9 | 9.0
CCOC(=O)/C=C1\Nc2ccccc2OC1=O | -1.9 | 93.2* | 37.8 | 2.5 | 47.0* | -3.8
O=C(CSCCc1ccccn1)Nc1cccnc1Cl | 5.0 | 8.1 | 0.1 | 5.3 | 13.2 | 6.7
Cc1ccc(NC(=O)c2oc3ccccc3c2NC(=O)c2ccc3c(c2)OCO3)cc1 | -3.0 | -0.4 | 6.4 | -21.5 | 31.4* | 5.8
Oc1ccc(C2CNCc3sccc32)cc1O (stereo not given) | · | 97.7* | 5.3 | 2.3 | · | -0.9
Cc1ccc(-c2cc(C(=O)NN=Cc3c(C)nn(C)c3C)c3ccccc3n2)c(C)c1 | · | · | · | 0.5 | · | ·
CCOC(=O)C(=NNc1ccccc1[N+](=O)[O-])c1csc(Nc2ccccc2)n1 | · | · | · | 9.1 | · | ·
COc1cccc(C2CC(=O)N3CN(c4ccccc4F)CSC3=C2C#N)c1 (stereo not given) | 2.0 | -27.3 | 9.6 | 6.8 | -1.6 | 1.2
CC(=O)Nc1cccc(-c2csc(Nc3ccc(C)cn3)n2)c1 | 90.7* | 98.8* | -12.5 | 3.6 | 24.7 | -12.2
C=CCn1c(CNc2ccccc2)nnc1SCC(=O)NN=Cc1ccc(O)cc1O | · | · | · | 3.6 | · | ·
SMILES | Calb FLC | ALR H2O2 inh | NLRP3 yeast inh | UCH37 inh | NALP1 inh | ATG4B inh
CC(=NNC(=O)Nc1ccccc1)c1ccc2ccccc2c1 | · | · | · | 6.0 | · | ·
CC(Oc1cccc2cccnc12)C(=O)NN=Cc1ccc2c(c1)OCO2 (stereo not given) | · | · | · | 5.6 | · | ·
O=C(O)CSc1cc(C(=O)c2ccccc2O)cn2c(=O)c3c(-c4ccccc4)csc3nc12 | 10.4 | 97.6* | 5.4 | 10.1 | -4.1 | 21.9
COC(=O)CSc1nc2sc3c(c2c(=O)n1-c1ccc(OC)cc1)CCN(C)C3 | -2.5 | · | 17.0 | 3.0 | 7.3 | 7.2
Cc1ccc(S(=O)(=O)N2CCN(S(=O)(=O)N3CCOCC3)CC2)c(C)c1 | 4.9 | -6.5 | -2.0 | 2.3 | 42.8* | -15.2
Cc1cc[n+](-c2[nH]c(=O)sc2C=NNC([S-])=Nc2ccccc2)cc1C | · | · | · | 19.0 | · | ·
